From ChEMBL document CHEMBL4680268, “Pharmacomodulations of the benzoyl-thiosemicarbazide scaffold reveal antimicrobial agents targeting d-alanyl-d-alanine ligase in bacterio” (Eur J Med Chem, 2020)
Converted amounts (≈) assume the structure as drawn. The source made the active and inactive calls. The calls are words filed in the database; no cut-off is given here.

Tests used:
Enterococcus faecalis [1] = assay: Antibacterial activity against vancomycin resistant Enterococcus faecalis BM4390 harboring VanB mutant with inactive Ddl and constitutive expression of D-Ala-D-Lac assessed as reduction in bacterial growth incubated for 18 to 24 hrs by broth microdilution method; format: functional; conditions: time 18-24 hrs
Method in brief: (§1)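 Broth microdilution in cation-adjusted Mueller-Hinton broth per CLSI; inoculum 10⁶ bacteria/mL. Two-fold serial dilutions, compound in broth with 5% DMSO mixed 1:1 with bacterial suspension, giving 2.5% DMSO final. Top concentration 0.1, 0.4 or 0.8 mM depending on solubility. Incubated 18–24 h at 37 °C. MIC = lowest concentration preventing visible growth.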

Staphylococcus aureus [2] = assay: Antibacterial activity against hospital-acquired vancomycin resistant Staphylococcus aureus VRS-1 assessed as reduction in bacterial growth incubated for 18 to 24 hrs by broth microdilution method; format: functional; conditions: time 18-24 hrs; method in brief: as §1
Staphylococcus aureus [3] = assay: Antibacterial activity against methicillin and linezolid resistant Staphylococcus aureus NRS119 assessed as reduction in bacterial growth incubated for 18 to 24 hrs by broth microdilution method; format: functional; conditions: time 18-24 hrs; method in brief: as §1
Staphylococcus aureus [4] = assay: Antibacterial activity against methicillin resistant and vancomycin intermediate resistant Staphylococcus aureus MU50 assessed as reduction in bacterial growth incubated for 18 to 24 hrs by broth microdilution method; format: functional; conditions: time 18-24 hrs; method in brief: as §1
Enterococcus faecalis [5] = assay: Antibacterial activity against vancomycin resistant Enterococcus faecalis JH2-2::C1 harboring constitutive expression of Ddl and vanB ligase assessed as reduction in bacterial growth incubated for 18 to 24 hrs by broth microdilution method; format: functional; conditions: time 18-24 hrs; method in brief: as §1
Staphylococcus aureus [6] = assay: Antibacterial activity against Staphylococcus aureus ATCC 25923 assessed as reduction in bacterial growth incubated for 18 to 24 hrs by broth microdilution method; format: functional; conditions: time 18-24 hrs
Enterococcus faecalis [7] = assay: Antibacterial activity against Enterococcus faecalis ATCC 29212 assessed as reduction in bacterial growth incubated for 18 to 24 hrs by broth microdilution method; format: functional; conditions: time 18-24 hrs
Enterococcus faecalis [8] = assay: Inhibition of recombinant Enterococcus faecalis C-terminal His6-tagged DdlB expressed in Escherichia coli LMG194 assessed as residual activity using D-Ala as substrate at 100 uM preincubated with enzyme for 30 mins followed by substrate addition and measured after 20 mins by malachite green based colorimetric analysis relative to control; conditions: time 50.0 min
Method in brief: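 Purified E. faecalis His-tagged DdlB (20 mg/L) preincubated 30 min at 30 °C with 100 µM compound and 500 µM ATP in 20 mM Tris-HCl pH 7.4, 10 mM MgCl₂, 10 mM KCl, 10% DMSO; 1 mM D-Ala added, 20 min at 30 °C. Phosphate detected with malachite green reagent, A650 after 25 min dark; residual activity versus no-inhibitor control, triplicate.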

[9] = Inhibition of recombinant Enterococcus faecalis C-terminal His6-tagged DdlB expressed in Escherichia coli LMG194 using D-Ala as substrate preincubated with enzyme for 30 mins followed by substrate addition and measured after 20 mins by malachite green based colorimetric analysis
Method in brief: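 DdlB (20 mg/L) malachite green phosphate assay: enzyme, inhibitor and 500 µM ATP preincubated 30 min at 30 °C in Tris-HCl pH 7.4 buffer with MgCl₂, KCl and 10% DMSO, then 1 mM D-Ala for 20 min; A650 read. IC₅₀ from 11 concentrations, also run with 0.01% Triton X-100; mean ± SD of triplicates, n ≥ 2; EC₅₀ given where maximal inhibition stayed below 50%.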

Klebsiella pneumoniae = assay: Antibacterial activity against Klebsiella pneumoniae ATCC700603 assessed as reduction in bacterial growth incubated for 18 to 24 hrs by broth microdilution method; format: functional, organism-based; conditions: 700603, time 18-24 hrs
Method in brief: (§2)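 Microdilution in cation-adjusted Mueller-Hinton broth per CLSI; two-fold compound series in CAMHB with 5% DMSO mixed 1:1 with bacterial suspension, giving 10⁶ bacteria/mL inoculum and 2.5% DMSO final. Top concentrations 0.1, 0.4 or 0.8 mM depending on solubility. Incubated 18–24 h at 37 °C; MIC read as lowest concentration preventing visible growth.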

Enterococcus faecalis [10] = assay: Antibacterial activity against vancomycin resistant Enterococcus faecalis BM4575 harboring VanE genotype, constitutive expression of Ddl and VanE D-Ala-D-Ser ligase assessed as reduction in bacterial growth incubated for 18 to 24 hrs by broth microdilution method; format: functional; conditions: time 18-24 hrs; method in brief: as §1
Cell membrane = assay: Disruption of bacterial cell membrane in Staphylococcus aureus ATCC 25923 assessed as increase in PI uptake at 1 to 5 times MIC measured every 10 mins for 2 hrs by PI dye based spectrophotometry
Method in brief: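 Mid-log S. aureus ATCC 25923 (grown in MHB from OD₆₀₀ 0.05) washed into BET buffer (pH 7.5) at 1.11×10⁶ CFU/mL with 12 nM propidium iodide; compound at 1, 2, 5× MIC, 5% DMSO final. SDS 0.5% positive, buffer negative control. Fluorescence (ex 532/em 620 nm) read in the dark every 10 min for 2 h; triplicate.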

Escherichia coli = assay: Antibacterial activity against Escherichia coli ATCC 25922 assessed as reduction in bacterial growth incubated for 18 to 24 hrs by broth microdilution method; format: functional, organism-based; conditions: time 18-24 hrs; method in brief: as §2
Staphylococcus aureus [11] = assay: Antibacterial activity against hospital-acquired methicillin/ciprofloxacin and moxifloxacin resistant Staphylococcus aureus SA481 assessed as reduction in bacterial growth incubated for 18 to 24 hrs by broth microdilution method; format: functional; conditions: time 18-24 hrs; method in brief: as §1
Staphylococcus aureus [12] = assay: Antibacterial activity against community-acquired methicillin and erythromycin resistant Staphylococcus aureus SA325 assessed as reduction in bacterial growth incubated for 18 to 24 hrs by broth microdilution method; format: functional; conditions: time 18-24 hrs; method in brief: as §1
Pseudomonas aeruginosa = assay: Antibacterial activity against Pseudomonas aeruginosa PAO1 assessed as reduction in bacterial growth incubated for 18 to 24 hrs by broth microdilution method; format: functional, organism-based; conditions: time 18-24 hrs; method in brief: as §2

| Structure (SMILES) | MIC (Enterococcus faecalis [1]) [µM] | MIC (Staphylococcus aureus [2]) [µM] | MIC (Staphylococcus aureus [3]) [µM] | MIC (Staphylococcus aureus [4]) [µM] | MIC (Enterococcus faecalis [5]) [µM] | MIC (Staphylococcus aureus [6]) [µM] | MIC (Enterococcus faecalis [7]) [µM] | Activity (Enterococcus faecalis [8]) [%] | IC50 [9] [nM] | Activity (Klebsiella pneumoniae) | MIC (Enterococcus faecalis [10]) [µM] | Activity (Cell membrane) | Activity (Escherichia coli) | MIC (Staphylococcus aureus [11]) [µM] | MIC (Staphylococcus aureus [12]) [µM] | Activity (Pseudomonas aeruginosa) |
| --- | --- | --- | --- | --- | --- | --- | --- | --- | --- | --- | --- | --- | --- | --- | --- | --- |
| CN[C@H](CC(C)C)C(=O)N[C@H]1C(=O)N[C@@H](CC(N)=O)C(=O)N[C@H]2C(=O)N[C@H]3C(=O)N[C@H](C(=O)N[C@H](C(=O)O)c4cc(O)cc(O)c4-c4cc3ccc4O)[C@H](O)c3ccc(c(Cl)c3)Oc3cc2cc(c3O[C@@H]2O[C@H](CO)[C@@H](O)[C@H](O)[C@H]2O[C@H]2C[C@](C)(N)[C@H](O)[C@H](C)O2)Oc2ccc(cc2Cl)[C@H]1O [VANCOMYCIN] | 700 (≈ 1010 µg/mL) | > 175 | 0.7 (≈ 1.01 µg/mL) | 5 (≈ 7.25 µg/mL) | 350 (≈ 507 µg/mL) | – | – | – | – | – | – | – | – | – | – | – |
| Sc1nnc(-c2ccccc2)n1-c1ccccc1 | – | – | – | – | – | > 400 | > 400 | > 100 | – | – | – | – | – | – | – | – |
| Nc1ccccc1C(=O)NNC(=S)Nc1ccccc1 | – | – | – | – | – | > 400 | > 400 | > 100 | – | – | – | – | – | – | – | – |
| Clc1ccc(Nc2nnc(-c3ccccc3)s2)cc1Cl | – | – | – | – | – | > 100 | > 100 | > 100 | – | – | – | – | – | – | – | – |
| Oc1ccccc1-c1nnc(Nc2ccc(Cl)c(Cl)c2)s1 | – | – | – | – | – | > 100 | > 100 | > 100 | – | – | – | – | – | – | – | – |
| Oc1ccccc1/N=C(/S)Nc1ccccc1 | – | – | – | – | – | > 800 | > 800 | > 100 | – | – | – | – | – | – | – | – |
| O=C(NNC(=S)Nc1ccc(Cl)c(Cl)c1)c1ccccc1O | 50 (≈ 17.8 µg/mL) | 50 (≈ 17.8 µg/mL) | 50 (≈ 17.8 µg/mL) | 100 (≈ 35.6 µg/mL) | 100 (≈ 35.6 µg/mL) | 100 (≈ 35.6 µg/mL) | 50 (≈ 17.8 µg/mL) | – | 1170 | inactive | 50 (≈ 17.8 µg/mL) | inactive | inactive | 100 (≈ 35.6 µg/mL) | 50 (≈ 17.8 µg/mL) | inactive |
| O=C(NNC(=S)Nc1ccc(F)c(F)c1)c1ccccc1O | – | – | – | – | – | 400 (≈ 129 µg/mL) | 400 (≈ 129 µg/mL) | > 50 | 920 | inactive | – | – | inactive | – | – | inactive |
| O=C(NNC(=S)Nc1ccc(F)cc1)c1ccccc1O | > 100 | > 100 | > 100 | > 100 | > 100 | > 100 | 200 (≈ 61.1 µg/mL) | – | 890 | inactive | > 100 | – | inactive | > 100 | > 100 | inactive |
| Oc1ccccc1NC(=S)Nc1ccc(Cl)c(Cl)c1 | 50 (≈ 15.7 µg/mL) | 100 (≈ 31.3 µg/mL) | 50 (≈ 15.7 µg/mL) | 50 (≈ 15.7 µg/mL) | 50 (≈ 15.7 µg/mL) | 25 (≈ 7.83 µg/mL) | 50 (≈ 15.7 µg/mL) | > 100 | – | inactive | 100 (≈ 31.3 µg/mL) | – | inactive | 50 (≈ 15.7 µg/mL) | 50 (≈ 15.7 µg/mL) | inactive |
| S=c1[nH]nc(-c2ccccc2)n1-c1ccc(Cl)c(Cl)c1 | – | – | – | – | – | > 100 | > 100 | > 100 | – | – | – | – | – | – | – | – |
| Oc1ccccc1/C=N/NC(=S)Nc1ccccc1 | – | – | – | – | – | > 400 | > 400 | > 50 | 2600 | – | – | – | – | – | – | – |
| O=C(NNC(=S)Nc1ccc(C(F)(F)F)cc1)c1ccccc1O | > 100 | 100 (≈ 35.5 µg/mL) | 100 (≈ 35.5 µg/mL) | 100 (≈ 35.5 µg/mL) | 100 (≈ 35.5 µg/mL) | 50 (≈ 17.8 µg/mL) | 50 (≈ 17.8 µg/mL) | – | 630 | inactive | 100 (≈ 35.5 µg/mL) | – | inactive | 100 (≈ 35.5 µg/mL) | 100 (≈ 35.5 µg/mL) | inactive |
| COc1ccc(O)c(C(=O)NNC(=S)Nc2ccccc2)c1 | – | – | – | – | – | > 100 | > 100 | – | 630 | – | – | – | – | – | – | – |
